Screening results: PubChem, several laboratories
Hits are enriched below; roughly 3% of the tested compounds scored in any of these assays.
PLCg1 inh: PLC-gamma1 (human) inhibition, primary screen; P19174; purified PLC-gamma1, fluorogenic substrate, fluorescence; inhibition, % at 12.2 µM; 0.84% of 370,000 active; AID 720700; in the data active = inhibition above about 9.5%
Target sequence (P19174 whole entry, looked up): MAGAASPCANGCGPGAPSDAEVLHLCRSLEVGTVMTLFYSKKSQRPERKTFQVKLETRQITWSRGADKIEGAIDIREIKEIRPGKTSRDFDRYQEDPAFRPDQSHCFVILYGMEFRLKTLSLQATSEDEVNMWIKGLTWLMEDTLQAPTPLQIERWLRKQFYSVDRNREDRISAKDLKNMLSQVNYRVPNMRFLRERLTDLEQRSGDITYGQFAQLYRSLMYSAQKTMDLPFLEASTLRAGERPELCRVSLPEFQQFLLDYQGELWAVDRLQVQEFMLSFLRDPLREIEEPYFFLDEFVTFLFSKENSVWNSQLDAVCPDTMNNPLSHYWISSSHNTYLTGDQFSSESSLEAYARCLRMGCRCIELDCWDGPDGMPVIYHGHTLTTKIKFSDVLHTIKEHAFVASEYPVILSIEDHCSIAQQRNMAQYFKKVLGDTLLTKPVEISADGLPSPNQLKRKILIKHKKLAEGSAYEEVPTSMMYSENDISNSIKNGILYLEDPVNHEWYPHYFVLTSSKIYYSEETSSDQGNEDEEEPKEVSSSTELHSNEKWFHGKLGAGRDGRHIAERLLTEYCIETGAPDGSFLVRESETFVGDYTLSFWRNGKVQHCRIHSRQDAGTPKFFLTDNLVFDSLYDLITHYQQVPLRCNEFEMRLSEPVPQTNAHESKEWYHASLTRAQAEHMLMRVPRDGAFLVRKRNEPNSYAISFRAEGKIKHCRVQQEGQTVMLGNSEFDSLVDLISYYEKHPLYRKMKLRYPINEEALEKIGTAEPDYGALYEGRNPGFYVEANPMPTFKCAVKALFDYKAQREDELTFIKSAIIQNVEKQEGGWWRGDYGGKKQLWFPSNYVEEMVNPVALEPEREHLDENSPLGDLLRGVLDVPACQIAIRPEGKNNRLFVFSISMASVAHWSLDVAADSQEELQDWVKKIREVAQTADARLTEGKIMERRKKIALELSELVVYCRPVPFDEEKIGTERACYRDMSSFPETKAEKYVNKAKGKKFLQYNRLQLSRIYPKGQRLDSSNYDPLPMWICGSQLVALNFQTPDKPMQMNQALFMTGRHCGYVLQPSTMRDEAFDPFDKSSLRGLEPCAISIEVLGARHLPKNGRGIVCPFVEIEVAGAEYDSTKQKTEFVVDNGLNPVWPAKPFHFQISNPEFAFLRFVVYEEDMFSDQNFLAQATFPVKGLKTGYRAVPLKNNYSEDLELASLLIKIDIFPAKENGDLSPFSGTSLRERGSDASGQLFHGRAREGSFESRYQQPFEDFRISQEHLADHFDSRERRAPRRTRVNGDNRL
DDE Tn7 FP inh: disrupts Tn7 cyclic peptide binding to fibrin D-Dimer-E complex. P02675. inhibition, % at 8.3 µM. FP displacement of FITC-Tn7 peptide from fibrin DD(E); 0% = median of compound wells per plate. AID 720508. 0.13% of 370,000 active;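 active = inhibition above the mean of compounds falling within the control limits plus 3 SD of them, cut at about 14% in these data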;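 note: 0% = plate median of compound wells and 100% = 10 µM Aha-Tn7 peptide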
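Assay system: Fibrin-DD(E) protein isolated from polymerized human fibrin clots; read-out basis: percent inhibition; medium: Tris/NaCl/CaCl2 buffer, pH 7.8; signal: FP measurement; incubation: 10 min plus 3 h, room temperature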
DDE Tn6 FP inh: disrupts Tn6 cyclic peptide binding to fibrin D-Dimer-E complex | P02675 | Fibrin DD(E) TRITC-Tn6 fluorescence polarization displacement | inhibition, % at 8.3 µM | 0.21% of 370,000 active | AID 720509;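 active = inhibition above a per-campaign cutoff: mean of compounds within control limits plus 3 SD, cut at about 15% in these data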;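 note: 0% = median of all compound wells on the plate and 100% = blocking peptide control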
KLK7 zymogen act: activates the human kallikrein-7 zymogen; P49862; purified proKLK7, EDANS-DABCYL substrate fluorescence; 100% is mature enzyme control, 0% vehicle; activation, % at 7 µM; 0.9% of 370,000 active;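 active = activation above the mean of all tested compounds plus 3 SD, computed per campaign excluding outliers beyond control limits, cut at about 13% in these data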
PLCb3 inh: blocks human PLC-beta3 enzyme activity | 0.18% of 370,000 active | Purified PLC-beta3, fluorogenic substrate, fluorescence | Q01970 | inhibition, % at 12.2 µM;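 note: 0% = median of compound wells on plate and 100% = full blocker control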
CendR NRP1 mod: NRP-1/CendR interaction modulation | O14786 | FAM-RPARPAR peptide binding to NRP-1, fluorescence polarization | inhibition, % at 25 µM | 0.85% of 360,000 active | AID 602438;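 active = inhibition or corrected inhibition above about 18%, plus a signal ratio from 0.5 to 1.5, limit read from the data, passing the limit was not always enough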
PLCg1 ctr: inhibits human PLC-gamma1 in PLC-beta3 counter-screen. inhibition, % at 12.3 µM. 3.1% of 3,300 active. shares compounds with PLCg1 inh. purified PLC-gamma1, fluorogenic substrate, fluorescence; in the data active = inhibition above about 9.5%
PLCb3 confirm: human PLC-beta3 inhibition, confirmation; shares compounds with PLCg1 inh; inhibition, % at 12.3 µM; 1% of 3,300 active; purified PLC-beta3, fluorogenic substrate fluorescence
* = called active by the depositor; nt = not tested or not shown; ! = not active in a repeat. Cut-off read from the data, not from the text of the source, unless noted: active = inhibition above about 11%; inactive = the rest.

SMILES | PLCg1 inh | DDE Tn7 FP inh | DDE Tn6 FP inh | KLK7 zymogen act | PLCb3 inh | CendR NRP1 mod | PLCg1 ctr | PLCb3 confirm
COc1cc(-c2c(C(=O)c3ccccc3)[nH]c(N)c2C(=O)NCCc2c[nH]c3ccccc23)ccc1F | -7 | -1 | -1 | -1 | -8 | nt | nt | nt
Cn1c(NCCCN2CCOCC2)nc2c1c(=O)n(Cc1ccc(Cl)cc1Cl)c(=O)n2C | 12* | 4 | 12 | 0 | 3 | 2 | -13 | -3
Cc1cccc(NC2=C(C#N)C(=O)NC3(CCCC3)S2)c1 | -1 | -6 | 1 | 0 | -11 | 4 | nt | nt
COc1ccc(CNC(=O)C2(c3ccc(Cl)cc3)CC2)cc1 | 14* | -2 | 9 | 0 | 10 | 1 | -6 | 1
Cc1ccc(C)c(NC(=O)c2ccc(CS(=O)(=O)Cc3ccccc3C)o2)c1 | 2 | -2 | 5 | 0 | -1 | nt | nt | nt
COc1cc(-c2ccc(NC(=O)CN3CCC(C)CC3)c(OC)c2)ccc1NC(=O)CN1CCC(C)CC1 | 10* | 4 | -7 | 0 | 6 | -24 | -5 | -7
CCOc1ccc(NC(=O)CSCc2cnn(-c3ccccc3)c2-n2cccc2)cc1 | 10* | 0 | -2 | 1 | -5 | -3 | 1 | -7
COC(=O)[C@]12C[C@H](CC(=O)NCCCN3CCCC3=O)C(=O)N(CCc3ccc(OC)c(OC)c3)C1=C[C@H](C1CCCC1)O[C@@H]2C | -1 | -3 | 2 | 0 | 2 | nt | nt | nt
CC(=O)c1nc(N2C(=O)CC(Cc3cc(C)cc(C)c3)C2=O)sc1C (configuration not stated) | -1 | -1 | 0 | 0 | 1 | 6 | nt | nt
CCCCNC(=O)OCCCN1CCC2(CCC(c3ccccc3)CC2)C1 (configuration not stated) | 1 | -6 | 1 | 1 | 0 | nt | nt | nt
O=C(NCC1CCCCC1)c1ccc([N+](=O)[O-])cc1 | 3 | -2 | -3 | 0 | -2 | 6 | nt | nt
COc1cccc(OC[C@@H](O)CN2CCC(C(O)(c3ccccc3)c3ccccc3)CC2)c1 | 1 | 2 | 6 | -1 | 5 | nt | nt | nt
CC(NC(C)c1ccccc1Cl)C(=O)Nc1cccc(S(=O)(=O)N2CCCCC2)c1 (configuration not stated) | 9.8* | 8 | 12 | 1 | -5 | 3 | 1 | 1
c1ccc(-c2nnc3n2N=C(c2ccc4ccccc4c2)CS3)nc1 | 0 | 3 | 2 | 0 | -3 | nt | nt | nt
O=c1ccc2ccc(O[C@@H]3O[C@H](CO)[C@@H](O)[C@H](O)[C@H]3O)c(O)c2o1 | -6 | 0 | -7 | 0 | -2 | -4 | nt | nt
O=C(OCCCCSc1nnc(-c2cccc3ccccc23)o1)c1ccc(F)cc1 | -5 | 0 | 2 | nt | -8 | nt | nt | nt
c1ccc(CN2CCN(c3ncnc4sccc34)CC2)cc1 | 5 | -6 | 2 | nt | -1 | nt | nt | nt
CCOC(=O)c1ccc(NC(=O)N2CCN(S(C)(=O)=O)CC2)cc1 | 12* | 0 | -8 | -1 | 4 | 7 | -7 | -3
CC(C)(C)NC(=O)[C@@H]1C[C@@H]2CCCC[C@@H]2CN1C[C@@H](O)[C@H](Cc1ccccc1)NC(=O)[C@H](CC(N)=O)NC(=O)c1ccc2ccccc2n1 | 9.7*! | 3 | 0 | 0 | 0 | 2 | -8 | -5
Nc1nc(SCC(=O)Nc2ccccc2Oc2ccccc2)n[nH]1 | 8 | -8 | 10 | 0 | 12* | -8 | -6 | -5
C=CCC[C@@H](Cc1ccc(F)cc1)C(=O)OC[C@@H]1CCCN1C(=O)[C@@H](CC=C)CC(=O)N[C@@H](CO)Cc1ccccc1 | 11* | 2 | 3 | 0 | 5 | 15 | -6 | 0
Cc1cccc[n+]1CC(=O)Nc1ccc([N+](=O)[O-])cc1Cl | 14* | -3 | -1 | 0 | 7 | 5 | -3 | 0
COc1ccc(OCc2ccc(C(=O)O)cc2)cc1 | 9.9* | -3 | -5 | 0 | 3 | 7 | -4 | -2
